In PMC10043961 (Biomedicine & Pharmacotherapy, 2023):
Where “and” joins values, the source holds several entries; their conditions need not be identical. Equal entries are not always repeated. Entries after “also recorded” stand apart in the source; their conditions may differ. Where two headings read alike, the source gives them in different places.

Columns and labels:
Vero E6 cells [1] = settings: for Drug-induced toxicity, LDH release (in words): Vero E6, 24 h; for Effect on cellular ATP levels (in words): Vero E6, Cell Titer Glo
Vero E6 cells [2] = settings: Vero E6, 1–10 µM, 24 h
[3] = cited from earlier work
SARS-CoV-2 [4] = assay: microbe, parasite or virus in culture; format: cell-based; settings: Severe acute respiratory syndrome coronavirus 2, Vero
[5] = Mouse pharmacokinetics: plasma and epithelial lining fluid; format: in vivo, mice
How it was run: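 Female 6-week-old CD1 mice were dosed PO once daily for 7 days. […] Plasma and BAL were assayed by LC-MS/MS against spiked standard curves. ELF levels came from urea normalization (VELF = VBAL × UreaBAL/Ureaplasma). Free drug was calculated as total × fraction unbound from rapid equilibrium dialysis.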

[6] = system: SARS-CoV-2 viral clearance; settings: patients hospitalized with COVID-19 ref 62; cited from earlier work
[7] = system: SARS-CoV-2 double-stranded RNA; format: cell-based
in vitro = settings: human
[8] = data from DrugBank ref 49; cited from earlier work
[9] = system: purine synthesis pathway in Vero E6 cells; assay: Metabolomic analysis of Vero E6 cells, purine synthesis pathway; format: cell-based; settings: Vero E6, 1 and 5 µM
How it was run: (§1)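 Vero E6 cells at 80% confluence were treated for 24 h with test compound (1, 5 or 10 µM) in regular culture medium, with DMSO as vehicle. Cells were washed with ice-cold PBS and scraped into ice-cold 80% methanol for LC-MS metabolomics. Metabolites were matched to an in-house database (10 ppm mass, 0.5 min retention time tolerance), and peak integration was manually curated.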

[10] = system: ecto-5′-nucleotidase (NT5E) or (CD73); assay: Western blot of NT5E; format: cell-based
How it was run: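 Vehicle- and test compound-treated cells were lysed in RIPA buffer with protease inhibitors, and protein was measured by BCA in triplicate. Lysates were separated by SDS-PAGE and transferred to nitrocellulose. Membranes were blocked in 5% skim milk/TBS and probed with anti-NT5E/CD73 primary antibody.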

[11] = system: SARS-CoV-2 double-stranded RNA; format: cell-based; remark: listed apart in the source
SARS-CoV-2 Mpro [12] = biological target: T1, SARS-CoV-2 Mpro (Severe acute respiratory syndrome coronavirus 2, UniProt P0DTD1); assay: biochemical; settings: for IC50: IC50 against Mpro activity
[13] = system: SARS-CoV-2 (USA-WA1/2020); format: cell-based
SARS-CoV-2 [14] = format: cell-based
[15] = system: pyrimidine synthesis (DHODH) in Vero E6 cells; assay: Metabolomic analysis of Vero E6 cells, de novo pyrimidine synthesis; format: cell-based; settings: 24 h; for Pyrimidine synthesis, UMP levels (in words): Vero E6, 10 µM
How it was run: as §1

[16] = system: SARS-CoV-2 (USA-WA1/2020); assay: microbe, parasite or virus in culture; format: cell-based; settings: for EC50: Severe acute respiratory syndrome coronavirus 2, Huh7.5, read-out: EC50(µM) (R^2); for IC50: Severe acute respiratory syndrome coronavirus 2, Huh7.5, read-out: IC50, inhibitory viral replication concentration at 50%
SARS-CoV-2 Mpro [17] = biological target: T1, SARS-CoV-2 Mpro; format: binding
[18] = read-out: Inhibition of Mpro activity
[19] = mice, 10 mg/kg PO daily for 7 days, 10 mg/kg

O=C1C(O)=C([C@H]2CC[C@H](c3ccc(Cl)cc3)CC2)C(=O)c2ccccc21 [Atovaquone]
Drug-induced toxicity, LDH release (in words) (Vero E6 cells [1]): did not elicit substantial LDH release | Phospholipidosis, NBD-PE (in words) (Vero E6 cells [2]): did not show phospholipidosis | serum levels [3]: > 40 µM | IC50 (SARS-CoV-2 [4]): 0.02 µM | Cmax in mice compared to BID dosing in HIV infected volunteers ([5]; mice 20 mg/kg PO daily for 7 days versus human values of ref 57): 2–5 fold | peak total plasma concentration ([5]; mice, 20 mg/kg PO daily for 7 days): 100 µg/mL | peak free epithelial lining fluid (ELF) concentration ([5]; mice, 20 mg/kg PO daily for 7 days, urea normalized, 20 mg/kg): 70 nM | peak free plasma level ([5]; mice, 20 mg/kg PO daily for 7 days, 20 mg/kg): ~44 nM | half-life ([5]; mouse, in vivo): 18 to 38 h | primary endpoint: effect on SARS-CoV-2 viral clearance compared with placebo [6]: did not meet the primary endpoint | dsRNA staining compared to DMSO-treated control cells [7]: striking reduction in dsRNA staining | CC50 (in vitro): > 100 µM | Protein bound [8]: > 99.9% | Free guanosine, inosine and adenosine levels (in words) [9]: downregulation of adenosine, guanosine, and inosine levels | Free guanosine, inosine and adenosine levels (in words) ([9]; listed as atovaquone): significant depletion | NT5E protein expression, quantification (in words) ([10]; 5 µM): significant decrease | NT5E expression (in words) ([10]; atovaquone treated cells): significantly downregulated | dsRNA staining compared to DMSO-treated control cells [11]: striking reduction in dsRNA staining | inhibition at 50 µM (SARS-CoV-2 Mpro [12]; read-out: Inhibitory effect on Mpro activity): ~35% | Antiviral effect on SARS-CoV-2 replication (in words) [13]: dose-dependent inhibition | Viral replication in the presence of uridine (in words) (SARS-CoV-2 [14]): significant inhibition for viral replication regardless the uridine concentration | Pyrimidine synthesis, UMP levels versus orotate and dihydroorotate (in words) ([15]; Vero E6, 1 µM and 5 µM): does not inhibit pyrimidine synthesis | Pyrimidine synthesis, UMP levels (in words) [15]: significant depletion in UMP levels | Pyrimidine synthesis, UMP levels (in words) ([15]; listed as atovaquone): significant inhibition in pyrimidine synthesis | EC50 [16]: 6.2 µM | IC50 [16]: 6.8 µM

COc1ccccc1Oc1c(NS(=O)(=O)c2ccc(C(C)(C)C)cc2)nc(-c2ncccn2)nc1OCCO [Bosentan]
Drug-induced toxicity, LDH release (in words) (Vero E6 cells [1]): minimal impact | Effect on cellular ATP levels (in words) (Vero E6 cells [1]): minimal impact | Antiviral effect on SARS-CoV-2 replication (in words) [13]: modest dose-dependent antiviral effects

COc1cccc2c1C(=O)c1c(O)c3c(c(O)c1C2=O)C[C@@](O)(C(C)=O)C[C@@H]3O[C@H]1C[C@H](N)[C@H](O)[C@H](C)O1 [Daunorubicin]
Drug-induced toxicity, LDH release (in words) (Vero E6 cells [1]): toxic to cells at high doses | Antiviral effect on SARS-CoV-2 replication (in words) [13]: dose-dependent inhibition

CCCCc1oc2ccc(NS(C)(=O)=O)cc2c1C(=O)c1ccc(OCCCN(CCCC)CCCC)cc1 [Dronedarone]
Drug-induced toxicity, LDH release (in words) (Vero E6 cells [1]): particularly toxic at IC50 concentrations | CC50 (in vitro): 20.2 µM | Inhibition of Mpro activity (in words) (SARS-CoV-2 Mpro [12]): significant inhibition | IC50 (SARS-CoV-2 Mpro [12]): 18 µM | inhibition at 50 µM (SARS-CoV-2 Mpro [12]; [18]): 50% | Antiviral effect on SARS-CoV-2 replication (in words) [13]: dose-dependent inhibition | EC50 [16]: 0.38 µM | IC50 [16]: 0.38 µM

CCN(CC)C(=O)/C(C#N)=C/c1cc(O)c(O)c([N+](=O)[O-])c1 [Entacapone]
Mpro covalently modified (SARS-CoV-2 Mpro [17]): 15–20% | Inhibition of Mpro activity (in words) (SARS-CoV-2 Mpro [12]): significant inhibition | IC50 (SARS-CoV-2 Mpro [12]): 9 µM and 9.04 µM | inhibition at 50 µM (SARS-CoV-2 Mpro [12]; [18]): 50% | Antiviral effect on SARS-CoV-2 replication (in words) [13]: did not elicit a reproducible antiviral effect

COC(=O)Nc1nc2ccc(C(=O)c3ccccc3)cc2[nH]1 [Mebendazole]
Drug-induced toxicity, LDH release (in words) (Vero E6 cells [1]): absence of overt toxicity | peak plasma levels of patients ([3]; patients receiving 10 mg/kg every 6 h (total 40 mg/kg/day) ref 60): 0.3 to 1.69 µM | time of maximum total plasma concentration after the last dose ([5]; mice, 10 mg/kg PO daily for 7 days): ≤ 90 min | maximum total plasma concentration [5, 19]: 697.67 ng/mL and 2.36 µM | peak free drug level in ELF [5, 19]: ~550 ng/mL and ~1.8 µM | CC50 (in vitro): > 100 µM | Inhibition of Mpro activity (in words) (SARS-CoV-2 Mpro [12]): significant inhibition | IC50 (SARS-CoV-2 Mpro [12]): 19 µM and 19.9 µM | Antiviral effect on SARS-CoV-2 replication (in words) [13]: dose-dependent inhibition | Antiviral activity in Huh7.5 cells (in words) [16]: lacks strong inhibitory activity; also recorded: less effective

O=C1c2c(O)ccc(O)c2C(=O)c2c(NCCNCCO)ccc(NCCNCCO)c21 [Mitoxantrone]
Drug-induced toxicity, LDH release (in words) (Vero E6 cells [1]): did not elicit substantial LDH release | Antiviral effect on SARS-CoV-2 replication (in words) [13]: dose-dependent inhibition

C[C@@H]1O[C@@H](O[C@H]2C[C@@H](O)[C@]3(CO)[C@H]4[C@H](O)C[C@]5(C)[C@@H](C6=CC(=O)OC6)CC[C@]5(O)[C@@H]4CC[C@]3(O)C2)[C@H](O)[C@H](O)[C@H]1O [Ouabain]
Drug-induced toxicity, LDH release (in words) (Vero E6 cells [1]): absence of overt toxicity | CC50 (in vitro): > 100 µM | Antiviral effect on SARS-CoV-2 replication (in words) [13]: dose-dependent inhibition | IC50 against SARS-CoV-2 (in words) [13]: low nanomolar range | EC50 [16]: 0.07 µM | IC50 [16]: 0.075 µM

C=C[C@H]1C[N@@]2CC[C@H]1C[C@@H]2[C@@H](O)c1ccnc2ccc(OC)cc12 [Quinidine]
Drug-induced toxicity, LDH release (in words) (Vero E6 cells [1]): minimal impact | Effect on cellular ATP levels (in words) (Vero E6 cells [1]): minimal impact | Antiviral effect on SARS-CoV-2 replication (in words) [13]: modest dose-dependent antiviral effects

COc1cccc(-c2ccc(NC(=O)C3=C(C(=O)O)CCC3)c(F)c2)c1 [vidofludimus]
Viral replication in the presence of uridine (in words) (SARS-CoV-2 [14]): inhibitory activity was reversed with addition of uridine; also recorded: activity changed based on the uridine addition
